SENP7 inh: SENP7 protease inhibitors, primary screen, biochemical, luminescence, uHTS; Sentrin-specific protease 7 (Homo sapiens), Q9BQF6; inhibition, % at 5 µM; 330,000 compounds, 1.5% hits; recombinant SENP7, Z-RLRGG-aminoluciferin luminescence, 40 min;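 active = inhibition above about 50% at the single test dose, limit read from the data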;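 note: plate controls were DMSO with enzyme for no effect and no enzyme buffer wells for full effect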
Target sequence (Q9BQF6 706-1050 limits assumed): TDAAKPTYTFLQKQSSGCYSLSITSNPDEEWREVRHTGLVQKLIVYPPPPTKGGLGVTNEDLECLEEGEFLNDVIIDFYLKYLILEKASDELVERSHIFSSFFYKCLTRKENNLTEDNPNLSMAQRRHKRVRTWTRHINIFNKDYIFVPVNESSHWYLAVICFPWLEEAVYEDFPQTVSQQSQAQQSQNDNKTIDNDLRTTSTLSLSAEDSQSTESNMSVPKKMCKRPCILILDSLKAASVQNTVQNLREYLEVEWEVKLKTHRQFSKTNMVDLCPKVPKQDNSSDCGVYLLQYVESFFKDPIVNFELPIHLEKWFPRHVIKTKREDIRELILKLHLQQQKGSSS
SENP8 block-1: SENP8 protease inhibitors, primary screen, biochemical, luminescence; purified SENP8, Z-RLRGG-aminoluciferin cleavage; 330,000 compounds, 1.2% hits; Sentrin-specific protease 8 (Homo sapiens), Q96LD8; inhibition, % at 10 µM; in the data active = inhibition above about 50%
Platelet DG rel: inhibitors of platelet dense granule secretion, primary screen, cell-based, MLPCN, human platelets | human platelet-rich plasma, SFLLRN dense granule ATP release, luminescence | inhibition, %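 (compounds screened at 7.5 µM in platelet-rich plasma)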 | 300,000 compounds, 0.22% hits | AID 1663, 2009;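 active = mean replicate score, as percent of positive control, at or above 50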
SENP1 inh: human SENP1 catalytic domain inhibitors, primary screen, biochemical, FRET, uHTS; Sentrin-specific protease 1 (Homo sapiens), Q9P0U3; recombinant SENP1 catalytic domain, CyPet-SUMO1-YPet FRET cleavage; inhibition, % at 10 µM; 360,000 compounds, 0.21% hits;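 active = inhibition at least 30% at 10 µM, raw YFP signal under a set limit, fluorescence ratio 0.5 to 1.5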;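 note: 0% = enzyme with DMSO and 100% = no enzyme wells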
Target sequence (Q9P0U3 419-644 limits assumed): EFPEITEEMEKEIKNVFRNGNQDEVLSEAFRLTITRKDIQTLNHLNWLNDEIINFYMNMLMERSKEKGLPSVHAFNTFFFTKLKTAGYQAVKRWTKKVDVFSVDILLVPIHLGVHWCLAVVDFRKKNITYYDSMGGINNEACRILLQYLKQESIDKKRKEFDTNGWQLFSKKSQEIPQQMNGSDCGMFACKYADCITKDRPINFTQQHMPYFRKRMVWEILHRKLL
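Test system: hSENP1 catalytic domain, recombinant; Amount: 20 pM final SENP1 enzyme; Medium: Tris pH 8 buffer plus EDTA, NaCl, BME, BSA, NP40, catalase; Schedule: 50 min enzyme reaction, room temperature, light-protected; Technique: FRET fluorescence in CFP and YFP emission channels; Controls: no-enzyme wells low, DMSO-plus-enzyme wells high control.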
SENP8 block-2: human SENP8 protease inhibitors, primary screen, biochemical, fluorescence, Nedd8 protein substrate, uHTS; Sentrin-specific protease 8 (Homo sapiens), Q96LD8; recombinant SENP8; inhibition, % at 20 µM; 360,000 compounds, 0.64% hits; in the data active = inhibition mostly above about 40%, no sharp cut-off; inactive = mostly below about 27%
SENP6 block: SENP6 protease inhibitors, primary screen, biochemical, luminescence, uHTS | Sentrin-specific protease 6 (Homo sapiens), Q9GZR1 | Recombinant SENP6 catalytic domain, aminoluciferin luminescence | inhibition, % at 10 µM | 330,000 compounds, 1.8% hits;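 active = inhibition above about 50% at the single tested dose, limit read from the data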;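 note: plate controls were DMSO wells with enzyme for no effect and DMSO wells lacking enzyme for full effect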
SENP8 conf: SENP8 protease inhibitors, retest, confirmation, biochemical, luminescence, single concentration; inhibition, % at 12.5 µM; 6,200 compounds, 40% hits; Recombinant SENP8, Z-RLRGG-aminoluciferin luminescence, 60 min; shares compounds with SENP7 inh;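 active = mean inhibition across replicates above about 50%, limit read from the data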
SENP6 conf: SENP6 protease inhibitors, confirmation, biochemical, luminescence, single concentration; inhibition, % at 12.5 µM; 6,200 compounds, 58% hits; recombinant SENP6, Z-RLRGG-aminoluciferin luminescence; shares compounds with SENP7 inh
SENP7 conf: SENP7 protease inhibitors, retest, confirmation, biochemical, luminescence, single concentration; shares compounds with SENP7 inh; inhibition, % at 12.5 µM; 6,200 compounds, 69% hits; AID 488917, 2010; recombinant SENP7, Z-RLRGG-aminoluciferin luminescence, 40 min
Casp3 select: caspase-3 protease inhibitors, confirmation, selectivity assay for SENP inhibitor project, biochemical, single concentration | shares compounds with SENP7 inh | purified caspase-3, Z-DEVD-aminoluciferin luminescence, 60 min | inhibition, % at 12.5 µM | 6,200 compounds, 60% hits | AID 488918, 2010;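 active = mean inhibition above about 50%, limit read from the data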;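 note: plate controls were enzyme with DMSO for no effect and wells without caspase-3 for full effect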
Luc interf: interferes with luciferase luminescence in SENP counter-screen | shares compounds with SENP7 inh | Pre-incubated SENP8/Z-RLRGG-aminoluciferin, luciferase luminescence interference | inhibition, % at 12.5 µM | 6,200 compounds, 39% hits | AID 488919;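 active = mean inhibition above about 50% when retested at one dose, limit read from the data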;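 note: plate controls were DMSO wells with completed reaction for no effect and substrate without enzyme for full effect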
Starred values were filed as active, the others as inactive; · = not tested or not shown. In the library only some 2.6% were active in any assay of this set; here they are far more common.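 Rule for the calls, unless noted: active = mean inhibition above about 50% in the one-dose retest (limit read from the data); inactive = the rest.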

SMILES	SENP7 inh	SENP8 block-1	Platelet DG rel	SENP1 inh	SENP8 block-2	SENP6 block	SENP8 conf	SENP6 conf	SENP7 conf	Casp3 select	Luc interf
COc1ccc(OC)c(-n2nnnc2SCC(=O)Nc2ccc(C(=O)N3CCCCC3)cc2)c1	57.2*	4.7	-15.4	1.0	7.1	-11.1	7.1	5.6	1.4	-3.8	-2.6
COc1ccc(NC(=O)N2CCCc3ccccc32)cc1OC	2.2	1.6	-0.1	1.4	4.1	6.0	·	·	·	·	·
CCSc1nc(N)c2c3c(sc2n1)CCC3	5.3	-3.6	-1.4	-5.5	-147.2	3.3	·	·	·	·	·
COc1cc2c(cc1OC)C(c1ccccc1Cl)N(C)CC2 (stereo not given)	4.5	-1.1	0.5	0.2	-0.6	14.7	·	·	·	·	·
CCOC(=O)c1sc(NC(=O)Nc2ccccc2Cl)cc1C	99.1*	94.6*	-0.6	-1.6	-40.9	94.8*	94.9*	96.3*	99.6*	88.7*	42.6
CCOC(=O)[C@]12CCC=C1N(Cc1ccc(Cl)cc1Cl)C(=O)[C@H](CC(=O)N1CCSCC1)C2	·	·	·	1.6	15.9	·	·	·	·	·	·
Cc1cccc(/C=N/Nc2ccc3ccccc3n2)c1	5.2	96.1*	0.0	1.7	-406.8	91.9*	-5.6	100.7*	104.0*	98.2*	75.2*
C(=N\Nc1nc2ccccc2s1)/c1ccco1	89.9*	82.9*	12.7	-8.9	-8.9	92.9*	81.9*	81.6*	96.8*	82.6*	71.9*
CC(=O)Nc1ccc(NC(=O)Nc2ccc3c(c2)N(C)C(=O)CS3)cc1	-0.3	-4.4	-3.2	2.1	8.3	2.3	·	·	·	·	·
O=C(CCC1CCCC1)Nc1ccc([N+](=O)[O-])cn1	-7.9	-14.0	-4.2	-0.3	19.9	-4.9	·	·	·	·	·
CC(C)(C)/C(O)=C/c1nc2ccccc2[nH]c1=O	-4.4	3.9	-15.4	-69.4	-14.5	-7.3	·	·	·	·	·
O=C(c1cc(-c2ccc(Cl)cc2)on1)N1CCCC1	33.1	33.0	-0.7	0.0	20.2	56.1*	17.5	12.7	31.8	21.6	-1.9
CCCN(CCC)c1ccc(/C=C/c2ccc3cc(OCC)ccc3n2)cc1	·	·	-4.0	-21.6	-288.6	·	·	·	·	·	·
O/C(=C\c1ccc2ccccc2n1)c1ccc(O)cc1O	92.3*	92.8*	25.6	-32.6	28.3	91.3*	95.4*	95.8*	101.7*	92.1*	47.0
O=C1/C(=C/c2cccc([N+](=O)[O-])c2)Oc2cc(O)ccc21	45.4	54.4*	1.3	10.6	-14.1	67.4*	3.9	7.7	20.3	7.6	34.5
COc1ccc(OC)c2c1sc(=NC(=O)c1ccco1)n2C	-5.7	-9.6	-6.1	0.2	-485.0	-14.1	·	·	·	·	·
C=CCn1c(/N=C/c2ccc(N(C)C)cc2)nc2ccccc21	6.2	71.0*	1.1	-32.0	6.5	77.2*	81.4*	78.5*	94.5*	74.8*	85.1*
CCc1ccc(NSc2ccccc2[N+](=O)[O-])cc1	55.9*	2.5	8.6	1.1	25.6	-15.0	6.9	7.7	-6.6	-0.3	1.4
Cc1nn(Cc2cccc(C(=O)NN)c2)c(C)c1Cl	7.9	2.5	14.6	1.8	16.3	-9.9	·	·	·	·	·
CC(C)c1ccc2oc(-c3cc(N)ccc3O)nc2c1	86.1*	90.7*	24.7	18.9	-115.0	94.1*	44.3	91.4*	93.9*	69.7*	20.2
Clc1ccc(-c2nnc(N3CCCC3)nn2)cc1	-5.1	2.1	0.7	2.6	12.8	68.3*	37.5	41.4	57.9*	55.2*	10.4
COc1ccc(N(CC(=O)N2CCN(c3cc(C)ccc3C)CC2)S(=O)(=O)c2c(C)noc2C)cc1	-5.1	0.6	-6.9	0.7	9.1	-5.0	·	·	·	·	·
O=C(NC1CC1)c1ccc2sc([C@H]3C[C@H](O)[C@@H](CO)O3)nc2c1	·	·	·	0.9	13.1	·	·	·	·	·	·
Cc1cccc(C(=O)NNC(=O)c2ccco2)c1O	5.2	-2.4	-18.6	-1.4	-12.9	18.1	·	·	·	·	·
Cc1ccc(/C=N/Nc2ccc3ccccc3n2)o1	88.3*	85.0*	·	-16.9	-457.4	78.7*	92.8*	92.8*	100.0*	91.7*	85.1*
SMILES	SENP7 inh	SENP8 block-1	Platelet DG rel	SENP1 inh	SENP8 block-2	SENP6 block	SENP8 conf	SENP6 conf	SENP7 conf	Casp3 select	Luc interf
CCc1ccc(N(CC(=O)N2CCOCC2)S(C)(=O)=O)cc1	-0.9	-1.5	4.9	-1.8	-10.0	2.6	·	·	·	·	·
Fc1ccc2c(Cl)c(-c3nnc(-c4cccs4)o3)sc2c1	69.2*	-9.6	-3.0	0.9	-331.5	5.9	1.9	7.6	25.1	13.6	2.9
CC(C)(C)C(=O)CSc1nc2c(c(-c3cccs3)c1C#N)CCC2	-5.2	-1.9	-8.2	-16.8	-222.4	5.2	·	·	·	·	·
Cc1cc2sc(NC(=O)c3ccco3)nc2cc1Cl	70.8*	9.1	8.1	-2.1	-123.3	27.8	9.9	9.6	5.5	29.0	7.1
O=C(Nc1cccc([N+](=O)[O-])c1)c1ccccc1	8.7	-8.5	-1.0	0.5	14.0	13.6	·	·	·	·	·
Cc1ccc(OCc2ccc(C(=O)N3CCOCC3)cc2)cc1C	89.9*	74.9*	5.5	2.3	33.3	83.2*	-7.4	73.7*	94.4*	83.8*	80.2*
COc1cccc(/C=N/Nc2ccc([N+](=O)[O-])cc2)c1O	78.0*	61.5*	3.7	-23.1	-69.4	70.2*	20.5	66.6*	97.8*	50.0*	5.4
COc1cccc(N=Nc2c(N)[nH][nH]c2=O)c1	21.9	-0.2	-7.2	2.2	37.5	-0.2	·	·	·	·	·

Compound activity (PubChem)
